For data set [1], the species on record is Homo sapiens. The data set is described as follows: Antiplatelet activity in human platelet-rich plasma assessed as inhibition of ADP-induced platelet aggregation by aggregometry. In kind it is functional. Put shortly: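 Human PRP from healthy donors free of aspirin/NSAIDs for at least two weeks, drawn into ACD; PRP spun at 300 g for 10 min, PPP at 2000 g. Compound in 0.5% DMSO preincubated 2 min at 37 °C with stirring (900 rpm). Aggregation induced by 10 μM ADP (final) and followed optically for 5 min.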

Data set [2] is described as follows: MRT in Sprague-Dawley rat at 5 mg/kg,po measured up to 24 hrs by LC-MS/MS analysis. Type of data set: ADME, organism-based. To be noted: in vivo.
Data set [3] in a line: Metabolic stability in rat liver microsomes assessed as half life at […] measured up to 60 mins in presence of NADPH regeneration system by LC-MS/MS analysis. In kind it is ADME, Microsome. (Liver microsomes are vesicles of endoplasmic reticulum, rich in cytochrome P450 enzymes.)
Data set [4] is described as follows: Metabolic stability in dog liver microsomes assessed as half life at […] measured up to 60 mins in presence of NADPH regeneration system by LC-MS/MS analysis. Type of data set: ADME, Canis lupus familiaris, Microsome.
Data set [5] can be described thus: Cmax in Sprague-Dawley rat at 5 mg/kg,po measured up to 24 hrs by LC-MS/MS analysis. In kind it is ADME, organism-based. The conditions noted are these: in vivo. Details: time < 24 hrs, dose 5 mg/kg, route po.
Data set [6] is described as follows: AUC (0 to infinity) in Sprague-Dawley rat at 5 mg/kg,po measured up to 24 hrs by LC-MS/MS analysis. In kind it is ADME, organism-based. Further details: time < 24 hrs, dose 5 mg/kg, route po. To be noted: in vivo.
The nature of data set [7]: Metabolic stability in rat liver microsomes assessed as intrinsic clearance at 0.1 µM measured up to 60 mins in presence of NADPH regeneration system by LC-MS/MS analysis. To be noted: 1 h.
Data set [8] can be described thus: Metabolic stability in human liver microsomes assessed as intrinsic clearance at 0.1 µM measured up to 60 mins in presence of NADPH regeneration system by LC-MS/MS analysis. The conditions noted are these: 1 h.
The nature of data set [9]: Metabolic stability in dog liver microsomes assessed as intrinsic clearance at 0.1 µM measured up to 60 mins in presence of NADPH regeneration system by LC-MS/MS analysis. To be noted: 1 h.
Data set [10] in a line: Tmax in Sprague-Dawley rat at 5 mg/kg,po measured up to 24 hrs by LC-MS/MS analysis. Type of data set: ADME, organism-based. To be noted: in vivo.
The subject of data set [11] is Rattus norvegicus. Put plainly: Antithrombotic activity in anesthetized Wistar rat model of FeCL3-induced carotid artery thrombosis assessed as reduction in thrombus weight at 10 mg/kg, po administered as single dose measured at 1.5 hrs post dose. Type of data set: functional, organism-based. Put shortly: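 Compounds in 0.5% CMC-Na given to Wistar rats as a single oral gavage dose (10 mL/kg). Rats anesthetized with 2% pentobarbital i.p. at 50 mg/kg and kept on a heating pad. At 1.5 h post-dose, filter paper soaked in 20% FeCl3 applied to the isolated left carotid artery for 10 min; thrombus weight recorded. Mean ± SEM, n = 10.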

A short description of data set [12]: Metabolic stability in human liver microsomes assessed as half life at […] measured up to 60 mins in presence of NADPH regeneration system by LC-MS/MS analysis. In kind it is ADME, Microsome.
The nature of data set [13]: Half life in Sprague-Dawley rat at 5 mg/kg,po measured up to 24 hrs by LC-MS/MS analysis. Type of data set: ADME, organism-based. To be noted: in vivo.

Calls of active or inactive are those of the source. The calls are words filed in the database; no cut-off is given here.

As to `N#Cc1cc2c(nc1N1CCC(F)(C(=O)NS(=O)(=O)c3ccc(Cl)s3)CC1)COC2=O`, in [1], the half-inhibitory concentration (IC50) (usually the concentration at which inhibition is half-maximal) worked out at 37.1 µM.
Still for that read-out and setting: the value for `N#Cc1cc2c(nc1N1CCC(F)(C(=O)NS(=O)(=O)Cc3ccc(Cl)cc3)CC1)COC2=O` was 37.2 µM; that for `Cc1ccc(CS(=O)(=O)NC(=O)C2(F)CCN(c3nc4c(cc3C#N)C(=O)OC4)CC2)cc1` was 32.8 µM; that for `N#Cc1cc2c(nc1N1CCC(C(=O)NS(=O)(=O)Cc3ccccc3)CC1)CNC2=O` was over 300 µM.
On to `CC1(C(=O)NS(=O)(=O)Cc2ccc(F)cc2F)CCN(c2nc3c(cc2C#N)C(=O)OC3)CC1`, for which the IC50 in data set [1] stood at 8.76 µM.
As for `N#Cc1ccc(CS(=O)(=O)NC(=O)C2CCN(c3nc4c(cc3C#N)C(=O)OC4)CC2)cc1`, the IC50 in data set [1] was determined as 8.9 µM.
On the same count and under the same terms, in the case of `N#Cc1cc2c(nc1N1CCC(C(=O)NS(=O)(=O)Cc3ccccc3)CC1)CCC(F)C2=O` (stereo unspecified) it was 255 µM.
On to `N#Cc1cc2c(nc1N1CCC(C(=O)NS(=O)(=O)Cc3cccc(F)c3)CC1)COC2=O`, for which, in data set [1], the IC50 turned out to be 70.5 µM.
As for `CC(c1ccccc1)S(=O)(=O)NC(=O)C1CCN(c2nc3c(cc2C#N)C(=O)OC3)CC1` (stereo unspecified), in [1], the IC50 was 4.16 µM.
With `N#Cc1cc2c(nc1N1CCC(C(=O)NS(=O)(=O)Cc3ccccc3)CC1)COC2=O`, in [2], the MRT (usually the average time that molecules of a dose stay in the body) was found to be 1.91 h. Also, in data set [1], the IC50 came to 2.35 µM. For the same compound, the half-life (commonly how long it takes for the measured level to halve) was 2.42 h in [3], 1.93 h in [4], 1.35 h in [12] and 1.7 h in data set [13]. Besides, the Cmax (commonly the highest concentration seen after dosing) in [5] was 271 ng/mL. For the same compound, in data set [6], the AUC(0-inf) (as a rule, total exposure, with the tail of the curve extrapolated) is 384 ng·h/mL. Besides, the results for the intrinsic clearance in data set [7], in data set [8] and in data set [9] were 14.5 mL/min/g, 25.8 mL/min/g and 18.2 mL/min/g, respectively. Further, the time to peak (Tmax) (usually the time at which the peak concentration occurs) in data set [10] was 0.25 h. Moreover, the outcome in [11] was Active.
For the compound `N#Cc1cc2c(nc1N1CCC(C(=O)NS(=O)(=O)Cc3ccccc3)CC1)CCCC2=O`, the IC50 in [1] was found to be 117 µM.
Still for that read-out and setting: in the case of `N#Cc1cc2c(nc1N1CCC(C(=O)NS(=O)(=O)Cc3ccc(Cl)cc3)CC1)COC2=O` it was 4.42 µM.
For `N#Cc1cc2c(nc1N1CCC(C(=O)NS(=O)(=O)Cc3ccccc3)C1)COC2=O` (stereo unspecified), in data set [1], the IC50 is over 300 µM.
`CC1OC(=O)c2cc(C#N)c(N3CCC(C(=O)NS(=O)(=O)c4ccc(Cl)s4)CC3)nc21` (stereo unspecified): the IC50 in data set [1] is over 300 µM.
On the same count and under the same terms, the value for `N#Cc1cc2c(nc1N1CC(C(=O)NS(=O)(=O)Cc3ccccc3)C1)COC2=O` was over 300 µM.
In data set [2], `CC1(C(=O)NS(=O)(=O)Cc2ccc(Cl)cc2)CCN(c2nc3c(cc2C#N)C(=O)OC3)CC1` registered an MRT of 2.58 h. In [1], the IC50 is 3.01 µM. Also, the Cmax in [5] amounted to 877 ng/mL. The compound also had an AUC(0-inf) in data set [6] of 1350 ng·h/mL. Moreover, the Tmax in data set [10] was 0.25 h. This compound had a half-life in [13] of 1.9 h.
In the case of `Cc1ccc(CS(=O)(=O)NC(=O)C2CCN(c3nc4c(cc3C#N)C(=O)OC4)CC2)cc1`, the IC50 in data set [1] was 4.28 µM.
In data set [2], `N#Cc1cc2c(nc1N1CCC(F)(C(=O)NS(=O)(=O)Cc3ccccc3)CC1)COC2=O` had an MRT of 3.83 h. Moreover, in data set [1], the IC50 was 1.21 µM. In [5], this compound showed a Cmax of 149 ng/mL. The compound also displayed an AUC(0-inf) in data set [6] of 291 ng·h/mL. For the same compound, the Tmax in data set [10] amounted to 0.25 h. The compound also had a half-life in data set [13] of 2.52 h.
With `CC1(C(=O)NS(=O)(=O)Cc2ccc(F)cc2)CCN(c2nc3c(cc2C#N)C(=O)OC3)CC1`, the IC50 in [1] was 35.4 µM.
The same measure, in the same setting: the value for `CC1(C(=O)NS(=O)(=O)Cc2ccccc2)CCN(c2nc3c(cc2C#N)C(=O)OC3)CC1` was 6.68 µM; that for `N#Cc1cc2c(nc1N1CCC(C(=O)NS(=O)(=O)Cc3ccccc3F)CC1)COC2=O` was 23.7 µM; that for `CC(c1ccccc1)S(=O)(=O)NC(=O)C1(F)CCN(c2nc3c(cc2C#N)C(=O)OC3)CC1` (stereo unspecified) was 9.95 µM.
For `N#Cc1cc2c(nc1N1CCC(C(=O)NS(=O)(=O)C3(c4ccccc4)CC3)CC1)COC2=O`, the IC50 in data set [1] stood at 4.1 µM.
`N#Cc1cc2c(nc1N1CCC(C(=O)NS(=O)(=O)Cc3cc(Cl)cc(Cl)c3)CC1)COC2=O`: the IC50 in [1] came out at 30.5 µM.
As to `N#Cc1cc2c(nc1N1CCC(C(=O)NS(=O)(=O)Cc3ccc(F)cc3)CC1)COC2=O`, in [1], the 50% inhibitory concentration (IC50) amounted to 3.5 µM.
In the case of `N#Cc1cc2c(nc1N1CC(C(=O)NS(=O)(=O)c3ccc(Cl)s3)C1)COC2=O`, the IC50 in data set [1] worked out at 193 µM.
As to `N#Cc1cc2c(nc1N1CCC(C(=O)NS(=O)(=O)Cc3ccc(C(F)(F)F)cc3)CC1)COC2=O`, in data set [1], the IC50 was 15.9 µM.
The same measure, in the same setting: in the case of `CC1OC(=O)c2cc(C#N)c(N3CCC(C(=O)NS(=O)(=O)Cc4ccccc4)C3)nc21` (stereo unspecified) it was over 300 µM.
Regarding `N#Cc1cc2c(nc1N1CCC(C(=O)NS(=O)(=O)Cc3ccc(F)cc3F)CC1)COC2=O`, the IC50 in data set [1] came out at 5.2 µM.
For `N#Cc1cc2c(nc1N1CCC(C(=O)NS(=O)(=O)Cc3ccccc3)CC1)CCOC2=O`, in data set [1], the IC50 was over 300 µM.
For the compound `CN1Cc2nc(N3CCC(C(=O)NS(=O)(=O)Cc4ccccc4)CC3)c(C#N)cc2C1=O`, in data set [1], the IC50 was over 300 µM.
For the compound `CC1OC(=O)c2cc(C#N)c(N3CCC(C(=O)NS(=O)(=O)Cc4ccccc4)CC3)nc21` (stereo unspecified), the IC50 in data set [1] is over 300 µM.
As to `CC1OC(=O)c2cc(C#N)c(N3CC(C(=O)NS(=O)(=O)Cc4ccccc4)C3)nc21` (stereo unspecified), the IC50 in [1] was over 300 µM.
`N#Cc1cc2c(nc1N1CCC(C(=O)NS(=O)(=O)Cc3ccccc3)CC1)CCC(Cl)C2=O` (stereo unspecified): in data set [1], the IC50 is over 300 µM.
